Test results taken from ChEMBL document CHEMBL4732206, “Novel diaryl-2H-azirines: Antitumor hybrids for dual-targeting tubulin and DNA” (Eur J Med Chem, 2021).
Activity calls are given as the source filed them. The calls are words filed in the database; no cut-off is given here.

Legend:
A2780 = assay: Antiproliferative activity against human A2780 cells assessed as reduction in cell viability incubated for 48 hrs by MTT assay; format: functional, cell-based; conditions: A2780, 48 h
How it was run: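 Cells were grown in DMEM with 10% FBS and penicillin/streptomycin at 37 °C and 5% CO2. They were seeded for 24 h, then treated with graded concentrations for 48 h. MTT (5 mg/mL) was added for a further 4 h at 37 °C. Formazan was dissolved in DMSO and absorbance read at 570 nm. IC50 was taken from the concentration-response curve.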

HeLa [1] = assay: Induction of apoptosis in human HeLa cells assessed as late apoptotic cells at 8 uM incubated for 48 hrs by annexin-V-FITC and PI staining based flow cytometry analysis (reference value: 0.23 %); format: functional
HeLa [2] = assay: Induction of apoptosis in human HeLa cells assessed as late apoptotic cells at 4 uM incubated for 48 hrs by annexin-V-FITC and PI staining based flow cytometry analysis (reference value: 0.23 %); format: functional
HUVEC = assay: Antiangiogenic activity in HUVEC assessed as disruption of capillary structure incubated for 12 hrs by matrigel-based microscopic analysis; format: functional, cell-based; conditions: Homo sapiens, dose 75-150 nM
How it was run: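 Matrigel polymerized at 37 °C for 2 h, then HUVECs in DMEM were seeded on it. Cells were treated with a range of compound concentrations or DMSO vehicle for 12 h at 37 °C. Capillary-like tubes were photographed through an inverted microscope.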

Jurkat [3] = assay: Induction of DNA damage in human Jurkat cells assessed as increase in tail moment at 100 to 400 nM incubated for 48 hrs by comet assay; format: functional, cell-based; conditions: dose 100-400 nM
How it was run: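 Jurkat cells were exposed to graded concentrations, MMC 200 nM positive control or DMSO for 48 h at 37 °C, with work done in darkness. Cells were embedded in LM agarose on comet slides and lysed for 2 h at 4 °C. Slides were unwound in 1 mM EDTA/200 mM NaOH for 30 min, electrophoresed at 25 V for 15 min, stained with ethidium bromide and imaged by fluorescence microscopy. Tail moment was scored.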

Jurkat [4] = assay: Induction of DNA damage in human Jurkat cells assessed as upregulation of GADD45alpha protein expression incubated for 48 hrs by Western blot analysis; format: functional, cell-based; conditions: dose 2-8 µM
HeLa [5] = assay: Induction of apoptosis in human HeLa cells assessed as necrotic cells at 1 uM incubated for 48 hrs by annexin-V-FITC and PI staining based flow cytometry analysis (reference value: 0.18 %); format: functional
HeLa [6] = assay: Induction of apoptosis in human HeLa cells assessed as upregulation of PARP cleavage by Western blot analysis; format: functional, cell-based; conditions: dose 2-8 µM
How it was run: (§1)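 HeLa cells were treated with graded concentrations or DMSO, washed in PBS and lysed. Protein was measured by BCA, separated by SDS-PAGE and transferred to PVDF. Membranes were blocked in 5% BSA/TBST, incubated with primary antibodies overnight at 4 °C, then with HRP secondary antibodies. Bands were detected by chemiluminescence.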

Jurkat [7] = assay: Induction of DNA damage in human Jurkat cells assessed as upregulation of Bax protein expression incubated for 48 hrs by Western blot analysis; format: functional, cell-based; conditions: dose 2-8 µM
[8] = Inhibition of pig brain tubulin polymerization by spectrophotometry; set-up: species or system Sus scrofa
HeLa [9] = assay: Induction of apoptosis in human HeLa cells assessed as viable cells at 8 uM incubated for 48 hrs by annexin-V-FITC and PI staining based flow cytometry analysis (reference value: 97.34 %); format: functional; conditions: read-out: Activity
HeLa [10] = assay: Induction of cell cycle arrest in human HeLa cells assessed as increase in accumulation of cells at G2/M phase incubated for 24 hrs by PI staining based flow cytometry analysis; format: functional; conditions: dose 0.4-3.2 µM
How it was run: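 HeLa cells were grown for 24 h, then treated with graded concentrations or DMSO for 24 h. Cells were fixed in 75% ethanol at −20 °C overnight, treated with RNase A and stained with PI in PBS in the dark at room temperature. DNA content was measured by flow cytometry.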

HeLa [11] = assay: Induction of apoptosis in human HeLa cells assessed as early apoptotic cells at 8 uM incubated for 48 hrs by annexin-V-FITC and PI staining based flow cytometry analysis (reference value: 2.25 %); format: functional
HeLa [12] = assay: Induction of apoptosis in human HeLa cells assessed as late apoptotic cells at 1 uM incubated for 48 hrs by annexin-V-FITC and PI staining based flow cytometry analysis (reference value: 0.23 %); format: functional
HeLa [13] = assay: Induction of apoptosis in human HeLa cells assessed as necrotic cells at 2 uM incubated for 48 hrs by annexin-V-FITC and PI staining based flow cytometry analysis (reference value: 0.18 %); format: functional
HeLa [14] = assay: Induction of apoptosis in human HeLa cells assessed as upregulation of p53 protein expression by Western blot analysis; format: functional, cell-based; conditions: dose 2-8 µM; how it was run: as §1
HeLa [15] = assay: Induction of apoptosis in human HeLa cells assessed as necrotic cells at 8 uM incubated for 48 hrs by annexin-V-FITC and PI staining based flow cytometry analysis (reference value: 0.18 %); format: functional

IC50 (A2780): 160 nM
IC50 [8]: 3300 nM
SMILES: COc1ccc(C2N=C2c2cc(OC)c(OC)c(OC)c2)cc1F (configuration not stated)
Activity (HeLa [1]): 7.79%
Activity (HeLa [2]): 7.52%
Activity (HUVEC): Dose-dependent effect
Activity (Jurkat [3]): Active
Activity (Jurkat [4]): Dose-dependent effect
Activity (HeLa [5]): 0.28%
Activity (HeLa [6]): Dose-dependent effect
Activity (Jurkat [7]): Dose-dependent effect
viability at 8 µM (HeLa [9]): 39.6%
Activity (HeLa [10]): Dose-dependent effect
Activity (HeLa [11]): 50.47%
Activity (HeLa [12]): 1.38%
Activity (HeLa [13]): 0.65%
Activity (HeLa [14]): Dose-dependent effect
Activity (HeLa [15]): 2.14%
